High-throughput results: PubChem BioAssay, several laboratories
TCR CD3 inh: inhibitors of human TCR-CD3 interaction; TAMRA-labeled TCR probe fluorescence, biochemical; inhibition, % at 9.4 µM; 360,000 tested, 0.37% active; AID 651800; in the data active = inhibition above about 19%;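 note: recombinant mutant TCR 2C K166C tagged with TAMRA read by polarization; 0% = receptor in buffer alone and 100% = receptor with positive control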
Apaf-1 inh: human Apaf-1 inhibition | inhibition, % at 20 µM | O14727 | 330,000 tested, 0.71% active | reconstituted apoptosome caspase-3 activity, DEVD-Rh110 fluorescence; active = inhibition of at least 40% at 20 µM;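 note: plate controls were DMSO wells for no effect and DEVD-CHO caspase inhibitor wells for full effect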
Target sequence (O14727 whole entry, looked up): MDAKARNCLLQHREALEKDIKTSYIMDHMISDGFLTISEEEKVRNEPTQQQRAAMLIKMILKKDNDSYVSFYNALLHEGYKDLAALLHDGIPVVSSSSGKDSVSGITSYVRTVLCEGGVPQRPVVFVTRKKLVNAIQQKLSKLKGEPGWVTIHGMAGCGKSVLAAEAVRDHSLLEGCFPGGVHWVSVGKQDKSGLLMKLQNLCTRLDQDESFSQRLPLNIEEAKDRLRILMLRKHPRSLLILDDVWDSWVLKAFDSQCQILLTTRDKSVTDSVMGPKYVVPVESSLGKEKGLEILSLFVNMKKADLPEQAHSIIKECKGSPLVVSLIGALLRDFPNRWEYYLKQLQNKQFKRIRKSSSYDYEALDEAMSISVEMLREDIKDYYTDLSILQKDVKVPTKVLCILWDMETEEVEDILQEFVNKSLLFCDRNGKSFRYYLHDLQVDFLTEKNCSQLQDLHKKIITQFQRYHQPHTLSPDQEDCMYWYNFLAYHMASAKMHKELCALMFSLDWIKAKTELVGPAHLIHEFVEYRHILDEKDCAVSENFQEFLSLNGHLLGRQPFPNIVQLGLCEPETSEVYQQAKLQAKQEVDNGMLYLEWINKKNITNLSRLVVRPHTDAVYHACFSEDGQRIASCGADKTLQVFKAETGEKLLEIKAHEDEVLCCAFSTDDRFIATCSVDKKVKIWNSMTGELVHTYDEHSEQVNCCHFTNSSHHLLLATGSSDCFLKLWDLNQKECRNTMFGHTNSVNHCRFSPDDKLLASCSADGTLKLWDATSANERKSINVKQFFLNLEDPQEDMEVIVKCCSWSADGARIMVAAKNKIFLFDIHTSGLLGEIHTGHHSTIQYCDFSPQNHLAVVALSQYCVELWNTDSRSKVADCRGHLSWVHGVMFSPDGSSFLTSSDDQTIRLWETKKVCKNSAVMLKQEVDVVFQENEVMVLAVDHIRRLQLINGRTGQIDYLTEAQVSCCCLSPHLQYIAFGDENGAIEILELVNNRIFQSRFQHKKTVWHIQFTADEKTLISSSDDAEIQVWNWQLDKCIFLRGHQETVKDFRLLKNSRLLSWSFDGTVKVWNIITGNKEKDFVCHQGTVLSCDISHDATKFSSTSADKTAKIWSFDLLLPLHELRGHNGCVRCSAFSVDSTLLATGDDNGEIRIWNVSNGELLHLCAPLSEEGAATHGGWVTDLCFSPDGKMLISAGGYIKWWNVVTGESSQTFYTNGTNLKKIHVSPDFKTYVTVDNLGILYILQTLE
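Material: cell-free apoptosome with Apaf-1, procaspase-3 and caspase-9; Buffer or medium: Hepes pH 7.5 with detergent and BSA; Reagent: cytochrome c trigger plus (Z-DEVD)2-Rh110 caspase-3 substrate; Times: compound with Apaf-1, dATP, procaspase-3 30 min, then 50 min reaction, room temperature; Technique: Rh110 fluorescence intensity.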
PAD4 FP inh: inhibitors of human PAD4. Q9UM07. recombinant PAD4, RCA probe fluorescence polarization. inhibition, % at 6.36 µM. 330,000 tested, 0.41% active. AID 485272;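 active = percent inhibition above a cutoff equal to the mean of all tested compounds plus 3 SD, cut at about 15% in these data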;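 note: 0% = PAD4 with RCA probe and DMSO and 100% = probe without PAD4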
TDP2 absorb: blocks human TDP2 phosphodiesterase activity; O95551; recombinant TDP2, T5PNP hydrolysis, p-nitrophenol absorbance 415 nm; inhibition, % at 12.8 µM; 370,000 tested, 0.34% active;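 active = inhibition above the mean of all tested compounds plus 3 SD, set per campaign, cut at about 25% in these data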;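 note: 0% = DMSO with enzyme and 100% = buffer with substrate but no TDP2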
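Material: recombinant human TDP2; quantity: TDP2 enzyme at 120 nM final; medium: Tris-HCl pH 7.5 with MgCl2; compound: single concentration, 12.8 µM nominal, with 1% DMSO; incubation: 2 h enzyme incubation at 37 °C; signal: epi absorbance; measure: percent inhibition; benchmarks: high control without enzyme, low control DMSO plus TDP2; repeats: singlicate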
GSTO1 counter: GSTO1 inhibition, counter-screen for RBBP9 inhibitors; P78417; recombinant GSTO1, activity-based probe fluorescence polarization; inhibition, % at 5.96 µM; 300,000 tested, 1.1% active; AID 1974;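 active = inhibition above the campaign mean inhibition plus 3 SD, cut at about 35% in these data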;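 note: 0% = GSTO1-1 with DMSO and 100% = wells lacking GSTO1-1 enzyme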
SIAE inh: inhibitors of human sialic acid acetylesterase SIAE. Q9HAT2. SIAE FP-Rh probe binding, fluorescence polarization. inhibition, % at 9.66 µM. 370,000 tested, 0.69% active. AID 1053197;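 active = inhibition above a cutoff: mean of compounds within the control limits plus 3 SD of those, cut at about 17% in these data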;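 note: 0% = plate median of compound wells and 100% = probe without SIAE protein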
GSTO1 confirm: GSTO1 (human) inhibition, confirmation; recombinant GSTO1, probe fluorescence polarization; inhibition, % at 5.96 µM; 2,400 tested, 54% active; shares compounds with GSTO1 counter;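 active = inhibition above the primary screen's cutoff, its mean inhibition plus 3 SD, cut at about 35% in these data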;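 note: loss of polarization as inhibitors block binding of rhodamine sulfonate ester activity probe; 0% = GSTO1 with DMSO and 100% = wells lacking GSTO1 enzyme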
GSTO1 ABPP inh: GSTO1 (human) inhibition by gel ABPP | 130 tested, 30% active | recombinant GSTO1, gel ABPP SE-Rh probe fluorescence | inhibition, % at 1 µM | AID 463110 | shares compounds with GSTO1 counter;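 active = inhibition of the enzyme GSTO1 above about 75%, limit read from the data; inactive = inhibition below that limit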
Numbers without * were called inactive; · = no result shown; + = active, no number. Shown are actives, neighbours in structure and some others; about 2.4% of the full set was active somewhere.

SMILES	TCR CD3 inh	Apaf-1 inh	PAD4 FP inh	TDP2 absorb	GSTO1 counter	SIAE inh	GSTO1 confirm	GSTO1 ABPP inh
Cc1ccc(CNC(=O)c2ccccc2SCC(=O)NCC2CCCCC2)cc1	5.8	8.9	-4.5	-4.8	-2.7	3.4	·	·
COc1ccc(-c2nnc(NC(=O)C(C)C)s2)c(OC)c1	-2.7	0.8	3.2	7.4	-1.8	-2.1	·	·
CNC(=S)NNC(=O)c1cn(C)nc1C	12.8	3.5	-2.5	10.1	3.1	7.2	·	·
Cc1ccc(NC(=O)COC(=O)CCc2ccc(S(=O)(=O)N3CCOCC3)cc2)cc1F	11.0	6.9	-3.6	3.0	39.7*	-2.0	3.6	·
Clc1ncccc1-c1nnn(-c2ccccc2)n1	3.0	2.0	-2.7	-3.5	57.8*	-1.2	4.2	·
O=C1NN(c2ccccc2)C(=O)/C1=C\c1coc2ccc(O)cc2c1=O	-5.4	5.4	-0.2	-14.1	50.0*	-1.4	35.6*	·
CCN(CC)CCCN=C1N[C@@H](c2cccc(F)c2)C(C(=O)OC)=C(C)N1Cc1ccccc1	3.2	9.2	1.2	0.7	·	2.1	·	·
COc1cc2c(cc1OC)C(c1ccccc1)N(C(=O)CCl)CC2 (stereo not drawn)	-6.0	-1.4	5.5	-1.0	88.1*	1.6	95.7*	75.0*
CCOc1ccc(N=Nc2c(C)[nH]n(-c3ccccc3)c2=O)cc1	-0.2	4.9	-1.1	8.7	-3.8	7.8	·	·
COc1ccc2c(c1)c1nc3ccccc3nc1n2CCn1c(=O)oc2ccccc21	-5.3	-3.8	4.5	4.8	4.2	-1.3	·	·
CNC(=O)c1nn(-c2ccc(Cl)cc2)ccc1=O	1.1	4.4	-0.9	9.5	1.3	0.5	·	·
O=C1CCCC2=C1C(c1ccc(O)c(O)c1)Nc1ccc3ccccc3c12 (stereo not drawn)	4.5	-17.0	-2.1	-9.9	66.7*	9.1	8.6	·
Cc1ccc(-n2nnnc2SCC(=O)Nc2sc(C)c(C)c2C#N)cc1C	11.0	-3.2	0.3	6.7	11.0	1.5	·	·
Cc1nnc(NC(=O)CN2CCN(Cc3ccccc3)CC2)s1	-1.3	8.8	0.6	-4.1	46.0*	-2.2	17.6	·
Oc1cccc(/C=N/NC(=S)NCCN2CCOCC2)c1O	6.2	3.1	-3.9	12.9	88.4*	-0.2	58.2*	·
Cc1ccc(S(=O)(=O)N2CCCCC2)cc1C(=O)NCCc1ccccc1	7.2	-7.5	-1.2	-16.1	0.5	8.9	·	·
C/C(=N\NS(=O)(=O)c1ccc(Cl)c([N+](=O)[O-])c1)c1cc2ccccc2o1	-2.8	2.4	4.3	-7.2	40.4*	3.0	14.2	·
CC(C)CCn1c(=O)c2ccccc2n2c(CCl)nnc12	-1.6	-11.5	-1.5	5.3	81.4*	0.6	95.3*	81.0*
CC1(C)OC(=O)C2=C(C[C@@H](C3CCCC3)O[C@H]2c2ccc(Cl)cc2)O1	-3.7	·	·	-1.5	·	0.7	·	·
COc1ccc(C2=CC3=C(Br)C(=O)C(C)(OC(=O)C4CCCC4)C(=O)C3=CO2)cc1 (stereo not drawn)	·	7.4	-9.7	·	38.7*	·	24.9	·
Cc1cc(C)n(CCN(C)C(=O)CCc2nnc(CCC3CCCCC3)o2)n1	-6.8	-9.1	-0.9	2.8	-2.2	0.1	·	·
O=C1c2ccccc2C(=O)C12OC2c1ccc(Cl)cc1 (stereo not drawn)	·	27.2	-17.9	·	44.7*	·	14.6	·
O=[N+]([O-])c1ccc(/C=[N+](\[O-])[C@@H]2CCCC[C@@H]2/[N+]([O-])=C/c2ccc([N+](=O)[O-])o2)o1	4.5	10.2	-11.4	5.3	39.9*	0.4	18.4	·
O=C(NNC(=O)C(Cl)Cl)c1cnn(-c2ccccc2)c1C(F)(F)F	-12.7	2.3	1.4	-5.8	48.7*	-1.2	29.3	·
CC(OC(=O)c1cc(O)c2ccccc2c1O)C(=O)Nc1ccc(C(N)=O)cc1 (stereo not drawn)	5.2	48.9*	2.2	47.4*	48.1*	2.2	55.9*	·
